Measurements from ChEMBL document CHEMBL1121802, “Imine analogues of tricyclic antidepressants” (1981).

Columns and labels:
Format in all cases: functional
[1] = test system: Mus musculus; assay: Antidepressant activity by determining the reversal of tetrabenazine-induced ptosis upon oral administration
Procedure, shortened: (§1)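 Mice given test drug orally; 30 min later challenged with tetrabenazine (methanesulfonate) 32 mg/kg ip in 0.05 M KCl pH 2.0. Scored 1 h after test drug for exploratory activity and ptosis; ptosis antagonism = lid closure <50% in both eyes exactly 2 s after placing mouse facing observer. ED50 calculated by Thompson method.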

[2] = test system: Mus musculus; assay: Antidepressant activity by determining the decreased exploratory activity in mice upon oral administration; procedure, shortened: as §1
[3] = test system: Mus musculus; assay: The effect on excitement was measured in mice following oral administration
Procedure, shortened: (§2)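 Observed at 0.5, 2, 5 and 24 h for ataxia (abnormal gait/imprecise movement), pupil diameter (dissecting microscope, 20×, micrometer), excitement (spontaneous running/jumping) and electroshock protection (corneal electrodes at 2 and 5 h). ED50 by Thompson method.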

[4] = test system: Mus musculus; assay: The effect on ataxia in mice following oral administration; procedure, shortened: as §2
[5] = test system: Mus musculus; assay: The effect on electroshock protection in mice following oral administration; procedure, shortened: as §2
[6] = test system: Mus musculus; assay: The effect on 24-hour mortality in mice following oral administration
[7] = test system: Mus musculus; assay: Effect on pupil dilation was measured in mice upon oral administration; procedure, shortened: as §2
[8] = test system: Mus musculus; assay: Compound was tested for antidepressant activity by determining the decreased exploratory activity in mice upon oral administration; 2.6-28; procedure, shortened: as §1
[9] = test system: Mus musculus; assay: Compound was tested for antidepressant activity by determining the reversal of tetrabenazine-induced ptosis upon oral administration; 48-203; procedure, shortened: as §1
[10] = test system: Mus musculus; assay: Compound was tested for antidepressant activity by determining the reversal of tetrabenazine-induced ptosis upon oral administration; 2.0-3.1; procedure, shortened: as §1
[11] = test system: Mus musculus; assay: Compound was tested for antidepressant activity by determining the decreased exploratory activity in mice upon oral administration; 4.2-9.7; procedure, shortened: as §1
[12] = test system: Mus musculus; assay: Compound was tested for antidepressant activity by determining the reversal of tetrabenazine-induced ptosis upon oral administration; 11-29; procedure, shortened: as §1
[13] = test system: Mus musculus; assay: compound was tested for antidepressant activity by determining the decreased exploratory activity in mice upon oral administration; […]
Procedure, shortened: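 Mice got the test drug, then 30 min later tetrabenazine (as methanesulfonate) 32 mg/kg ip, dissolved in 0.20 mL of 0.05 M KCl at pH 2.0. One hour after test drug (30 min after tetrabenazine), animals were scored for exploratory activity and ptosis. Reversal of the tetrabenazine-induced decrease in exploration was the read-out.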

[14] = test system: Mus musculus; assay: Compound was tested for antidepressant activity by determining the reversal of tetrabenazine-induced ptosis upon oral administration; 6-20; procedure, shortened: as §1
[15] = test system: Mus musculus; assay: Compound was tested for antidepressant activity by determining the decreased exploratory activity in mice upon oral administration; 8-58; procedure, shortened: as §1
[16] = test system: Mus musculus; assay: Compound was tested for antidepressant activity by determining the decreased exploratory activity in mice upon oral administration; 4.1-12; procedure, shortened: as §1
[17] = test system: Mus musculus; assay: Compound was tested for antidepressant activity by determining the reversal of tetrabenazine-induced ptosis upon oral administration; 0.8-2.6; procedure, shortened: as §1
[18] = test system: Mus musculus; assay: Compound was tested for antidepressant activity by determining the decreased exploratory activity in mice upon oral administration; 1.2-5.5; procedure, shortened: as §1
[19] = test system: Mus musculus; assay: Compound was tested for antidepressant activity by determining the reversal of tetrabenazine-induced ptosis upon oral administration; 0.3-1.2; procedure, shortened: as §1
[20] = test system: Mus musculus; assay: Compound was tested for antidepressant activity by determining the decreased exploratory activity in mice upon oral administration; 0.4-1.1; procedure, shortened: as §1
[21] = test system: Mus musculus; assay: Compound was tested for antidepressant activity by determining the reversal of tetrabenazine-induced ptosis upon oral administration; 0.17-0.37; procedure, shortened: as §1
[22] = test system: Mus musculus; assay: Compound was tested for antidepressant activity by determining the decreased exploratory activity in mice upon oral administration; procedure, shortened: as §1

Compound	ED50 [1]	ED50 [2]	ED50 [3]	ED50 [4]	ED50 [5]	ED50 [6]	ED50 [7]	other results
CN(C)CCCN=c1c2ccccc2oc2ccccc12	> 125 mg/kg	> 125 mg/kg	> 324 mg/kg	60 mg/kg	> 324 mg/kg	300 mg/kg	> 324 mg/kg	–
CNCCN=C1c2ccccc2CCc2ccccc21	< 5 mg/kg	–	> 324 mg/kg	36 mg/kg	> 324 mg/kg	200 mg/kg	60 mg/kg	ED50 [8]: 8.5 mg/kg
CN(C)CCC/N=C1\c2ccccc2CS(=O)(=O)c2ccccc21	> 125 mg/kg	> 125 mg/kg	> 324 mg/kg	200 mg/kg	> 324 mg/kg	20 mg/kg	20 mg/kg	–
CN(C)CCC/N=C1\c2ccccc2CSc2ccccc21	> 81 mg/kg	81 mg/kg	> 324 mg/kg	60 mg/kg	> 324 mg/kg	60 mg/kg	60 mg/kg	–
CN(C)CCC/N=C1\c2ccccc2COc2ccccc21	–	> 125 mg/kg	> 324 mg/kg	20 mg/kg	> 324 mg/kg	200 mg/kg	20 mg/kg	ED50 [9]: 99 mg/kg
CN(C)CCN=C1c2ccccc2C2C(Cl)C2c2ccccc21 (centres undefined)	> 125 mg/kg	> 125 mg/kg	> 324 mg/kg	200 mg/kg	> 324 mg/kg	> 324 mg/kg	200 mg/kg	–
CN(C)CCN=c1c2ccccc2ccc2ccccc12	–	–	7 mg/kg	4 mg/kg	> 324 mg/kg	36 mg/kg	4 mg/kg	ED50 [10]: 2.5 mg/kg; ED50 [11]: 6.4 mg/kg
NCCN=C1c2ccccc2CCc2ccccc21	–	–	> 324 mg/kg	100 mg/kg	200 mg/kg	200 mg/kg	200 mg/kg	ED50 [12]: 18 mg/kg; ED50 [13]: 56 mg/kg
CN(C)CCN=c1c2ccccc2sc2ccccc12	–	–	> 324 mg/kg	60 mg/kg	> 324 mg/kg	300 mg/kg	36 mg/kg	ED50 [14]: 11 mg/kg; ED50 [15]: 22 mg/kg
CN(C)CCN=C(c1ccccc1)c1ccccc1	> 81 mg/kg	> 81 mg/kg	> 324 mg/kg	36 mg/kg	> 200 mg/kg	> 324 mg/kg	> 324 mg/kg	–
CCN(CC)CCN=C1c2ccccc2C2CC2c2ccccc21 (centres undefined)	–	–	> 324 mg/kg	36 mg/kg	100 mg/kg	200 mg/kg	36 mg/kg	ED50 [16]: 6.9 mg/kg; ED50 [17]: 1.4 mg/kg
CNCCN=C1c2ccccc2C2CC2c2ccccc21 (centres undefined)	–	–	> 324 mg/kg	36 mg/kg	300 mg/kg	300 mg/kg	60 mg/kg	ED50 [18]: 2.6 mg/kg; ED50 [19]: 0.6 mg/kg
CN(C)CCN=C1c2ccccc2C2CC2c2ccccc21 (centres undefined)	–	–	60 mg/kg	20 mg/kg	> 324 mg/kg	> 324 mg/kg	20 mg/kg	ED50 [20]: 0.7 mg/kg; ED50 [21]: 0.25 mg/kg
CCNCCN=C1c2ccccc2CCc2ccccc21	> 125 mg/kg	> 125 mg/kg	> 324 mg/kg	20 mg/kg	60 mg/kg	36 mg/kg	20 mg/kg	–
CN(C)CCNC1c2ccccc2CCc2ccccc21	> 125 mg/kg	–	> 324 mg/kg	20 mg/kg	60 mg/kg	200 mg/kg	20 mg/kg	ED50 [22]: > 125 mg/kg
CN(C)CCC=C1c2ccccc2COc2ccccc21 [DOXEPIN]	5.9 mg/kg	–	> 324 mg/kg	23 mg/kg	62 mg/kg	232 mg/kg	56 mg/kg	ED50 [22]: 27 mg/kg
CN(C)CCCN1c2ccccc2CCc2ccccc21 [IMIPRAMINE]	0.9 mg/kg	–	> 324 mg/kg	62 mg/kg	209 mg/kg	305 mg/kg	198 mg/kg	ED50 [22]: 2.2 mg/kg
